Converted amounts (≈) assume the structure as drawn.
How the values were obtained:
Malme-3M [1] = assay: Inhibition of cellular viability of Malme-3M cells; assay type: functional, Homo sapiens
Malme-3M [2] = assay: Inhibition of basal ERK phosphorylation in Malme-3M cells; assay type: functional, Homo sapiens
HT-29 [3] = assay: Inhibition of ERK phosphorylation in HT29 tumor bearing Ncr-nu/nu mice after 12 hrs at 10 mg/kg, po; assay type: functional; settings: Mus musculus, HT-29, 12 h
[4] = Aqueous solubility at pH 6.5; assay type: physicochemical
Summary of the method: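 Thermodynamic shake-flask method: crystalline solid (0.5 mg, crystallinity confirmed by polarizing microscopy) in 0.5 mL 10 mM potassium phosphate, pH 6.5, swirled 24 h at room temperature. Filtered aliquots were quantified by HPLC-PDA against a calibration curve.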

[5] = Half life in rat at 1 mg/kg, iv; assay type: ADME, organism-based; set-up: dose 1 mg/kg, route intravenous; settings: Sprague-Dawley, in vivo
Summary of the method: (§1)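 Male Sprague Dawley rats (6-10 weeks), fed ad lib, dosed IV at 1 mg/kg (1 mg/mL in 10% DMSO/90% normal saline, 1 mL/kg). Tail-vein EDTA blood sampled 1, 5, 15, 30 min and 1, 2, 4, 8, 12, 24 h. Plasma analysed by LC/MS/MS after methanol protein precipitation, range 9 ng/mL to 20 µg/mL. Parameters derived by non-compartmental analysis.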

HT-29 [6] = assay: Inhibition of ERK phosphorylation in HT29 tumor bearing NCr-nu/nu mice after 4 hrs at 10 mg/kg, po; assay type: functional; settings: Mus musculus, HT-29, 4 h
[7] = Half life in rat at 10 mg/kg, po; assay type: ADME, organism-based; set-up: dose 10 mg/kg, route oral; settings: Sprague-Dawley, in vivo
Summary of the method: (§2)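 Male Sprague Dawley rats (6-10 weeks) were given 10 mg/kg by oral gavage (2 mg/mL in 1% CMC/0.5% Tween 80, 5 mL/kg). Tail-vein EDTA blood was drawn at 15 and 30 min and 1, 2, 4, 8, 12, 24, 48, 72 h. Plasma was quantified by LC/MS/MS after methanol precipitation. Parameters came from non-compartmental analysis.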

[8] = Clearance in presence of human hepatocytes; assay type: ADME, cell-based, Liver, Hepatocyte
Summary of the method: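 Human hepatocytes (fresh or cryopreserved) diluted to 2 x 10⁶ viable cells/mL in supplemented Krebs-Henseleit buffer pH 7.3, mixed 1:1 with 2 µM compound working solution. Incubated at 37 °C, 5% CO₂, duplicates, one plate per timepoint. Quenched with labetalol internal standard and centrifuged; compound remaining measured by LC-MS/MS (ESI+, MRM).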

Rattus norvegicus [9] = assay: AUC in rat at 1 mg/kg, iv; assay type: ADME, organism-based, Sprague-Dawley, Plasma; set-up: dose 1 mg/kg, route intravenous; settings: in vivo; summary of the method: as §1
[10] = Oral bioavailability in rat; assay type: ADME, organism-based; settings: Sprague-Dawley, in vivo
Summary of the method: (§3)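 Male Sprague Dawley rats (6-10 weeks) received IV 1 mg/kg (10% DMSO/90% saline) and PO 10 mg/kg (1% CMC/0.5% Tween 80). Serial tail-vein plasma was taken up to 24 h (IV) or 72 h (PO) and analysed by LC/MS/MS (9 ng/mL to 20 µg/mL). Parameters were calculated non-compartmentally.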

Rattus norvegicus [11] = assay: AUC in rat at 10 mg/kg, po; assay type: ADME, organism-based, Sprague-Dawley, Plasma; set-up: dose 10 mg/kg, route oral; settings: in vivo; summary of the method: as §2
[12] = Clearance in rat; assay type: ADME, organism-based; settings: Sprague-Dawley, in vivo; summary of the method: as §3
[13] = Volume of distribution in rat; assay type: ADME, organism-based; settings: Sprague-Dawley, in vivo, read-out: Vdss; summary of the method: as §3

Row | SMILES | Activity (Malme-3M [1]) [nM] | Activity (Malme-3M [2]) [nM] | further results
1 | O=C(NOCCO)c1cnc(Cl)c(Cl)c1Nc1ccc(Br)cc1F | >5000 | >10000 | 
2 | CONC(=O)c1cn(C)c(=O)c(F)c1Nc1ccc(Br)cc1F | 145 | 22 | 
3 | Cn1cc(C(=O)NOCCO)c(Nc2ccc(Br)cc2F)cc1=O | 460 | 73 | 
4 | Cc1c(Nc2ccc(Br)cc2F)c(C(=O)NOCC2CC2)cn(C)c1=O | 46 | 7.5 | 
5 | Cn1cc(C(=O)NOCCO)c(Nc2ccc(Br)cc2F)c(Cl)c1=O | 175 | 26 | 
6 | Cn1cc(C(N)=O)c(Nc2ccc(Br)cc2F)c(F)c1=O | 48 | 7.1 | inhibition in vivo at 10 mg/kg (HT-29 [3]): 50%; solubility [4]: 0.026 mg/mL (≈ 72.6 µM); half-life [5]: 1.8 h; inhibition in vivo at 10 mg/kg (HT-29 [6]): > 80%; half-life [7]: 11 h; CLhep predicted [8]: 0.54 L/h/kg; AUC (Rattus norvegicus [9]): 2.5 µg·h/mL; bioavailability [10]: 100%; AUC (Rattus norvegicus [11]): 23 µg·h/mL; clearance [12]: 0.342 L/h/kg; Vd [13]: 0.8 L/kg
7 | COc1ncc(C(=O)NOCCO)c(Nc2ccc(Br)cc2F)c1Cl | >5000 | >10000 | 
8 | Cn1cc(C(=O)NO)c(Nc2ccc(Br)cc2F)c(F)c1=O | 860 | 18 | 

From ChEMBL document CHEMBL1147738, “Potent and selective mitogen-activated protein kinase kinase (MEK) 1,2 inhibitors. 1. 4-(4-bromo-2-fluorophenylamino)-1- methylpyridin-2(1H)-ones” (J Med Chem, 2006)
